Measurements published in PubChem BioAssay.
Results filed as inconclusive are left out.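 Rule for the calls, unless noted: active = cell viability at or below a set limit in both duplicate runs, the limit being the all-compound median minus 4 SD (cut at about 23% in these data, passing the limit was not always enough); inconclusive = no clear call, values can overlap the other calls; inactive = the rest.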

What was measured:
[1] = OD615 S. cerevisiae growth inhibition, permissive medium, pilot counter-assay, permissive growth control for S. cerevisiae lifespan shortening project (AID 705;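 active = growth inhibition above 25% in both replicates, a cutoff set 3 SD above the mean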); details: OD615, 24 h, at 10 µM, active compounds read high
Method in brief: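 Test system: Saccharomyces cerevisiae strain carrying genetically modified DeaD replicative-lifespan system; buffer or medium: SC raffinose/galactose permissive medium; dosing: one dose 10 µM, DMSO 0.25% final; times: 24 h exposure, 30 °C; measured by: OD at 615 nm; read-out basis: growth inhibition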

[2] = Restrictive medium S. cerevisiae growth inhibition, OD615, pilot screen of yeast lifespan reduction project, restrictive growth control (AID 706;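 active = growth inhibition above a set limit, 3 SD over mean compound inhibition, in both replicates, cut at about 43% in these data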;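 note: modified DeaD lifespan yeast strain shifted to restrictive glucose medium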); details: OD615, 48 h, at 10 µM, active compounds read high
Method in brief: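 material = engineered S. cerevisiae DeaD strain | buffer or medium = glucose-based CSMM-D restrictive medium | dosing = one concentration, 10 µM final, 0.25% DMSO | schedule = 4 h pre-growth plus 48 h compound exposure, 30 °C | detection = OD615 absorbance reading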

[3] = viability gain of MRP-1-high H69AR cells under doxorubicin, pilot screen, MRP-1 activator project, CellTiter-Glo, duplicate (AID 807;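 active = viability increase at or above a cutoff of the median across tested compounds plus 3 SD, cut at about 8.5% in these data, passing the limit was not always enough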;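 note: compound pretreatment 18-22 h then 72 h combined with doxorubicin; 0% = doxorubicin alone and 100% = vehicle without doxorubicin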); details: H69AR viability with doxorubicin, CellTiter-Glo luminescence; at 10 µM; active compounds read high
[4] = growth suppression of beta-catenin knockout HCT116, pilot screen, human colon tumor cells (AID 823); details: CellTiter-Glo, 60 h, at 10 µM, active compounds read low;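 note: 0% = wells killed by 20 µM Hyamine and 100% = untreated DMSO cell wells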
[5] = growth suppression of PTEN-deleted HCT116, pilot screen, cell-based, HCT116 clonal line, CellTiter-Glo (AID 824;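 active = viability at or below 27.92% in each of two runs, the all-compound median minus 4 SD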;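 note: 0% = 20 µM Hyamine control and 100% = vehicle cell control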); details: 60 h, at 10 µM, active compounds read low
[6] = inhibitors of the yeast RAM network, pilot screen, dse1pr::URA3 reporter, 5-FOA selection (AID 869;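 active = inhibition over a set limit, the all-compound mean plus 3 SD, in both replicate runs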;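 note: 0% = DMSO wells with no growth and 100% = 10 µM 1-NA-PP1 with full growth; RAM network block rescues cells from 5-FOA so hits raise OD615 growth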); details: S. cerevisiae dse1pr::URA3 5-FOA growth, OD615, 2 d; at 10 µM; active compounds read high; strain carries analog-sensitive mutant Cbk1 kinase
[7] = RAM signaling pathway blockade in yeast – S. cerevisiae, Pdr1DBD-CYC8 efflux-inhibited sensitized strain, primary screen (AID 1298;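 active = RAM network inhibition above 8.4% in each of two replicates, 3 SD over the compound average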;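 note: 0% = DMSO untreated cells without growth and 100% = 10 µM 1-NA-PP1 full growth; higher means more yeast growth rescued from 5-FOA killing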); details: S. cerevisiae cbk1-as DSE1-URA3 strain, 5-FOA growth OD615, 2 d; at 50 µM; active compounds read high

Cc1ccc(C2CC(c3ccccc3C)n3nc(N)nc3N2)cc1 (centres undefined)
inactive: growth inhibition [1] 0.605% | growth inhibition [2] -2.86% | viability increase [3] -0.57% | viability [4] 84.6% | viability [5] 83% | inhibition [6] 0.77% | RAM network inhibition [7] 4.75%

O=C(O)[C@@H](c1ccccc1)N1Cc2ccccc2C1=O
inactive: growth inhibition [1] 2.66% | growth inhibition [2] -13.5% | viability increase [3] -0.32% | viability [4] 104% | viability [5] 96.7% | inhibition [6] 1.13% | RAM network inhibition [7] 1.56%

CC1(C)CCCC2=C1CC1C(=O)N(Cc3cccnc3)C(=O)C1C2 (centres undefined)
inactive: growth inhibition [1] -6.32% | growth inhibition [2] -10.3% | viability increase [3] -0.2% | viability [4] 82.2% | viability [5] 86.7% | inhibition [6] 1.11% | RAM network inhibition [7] 4.53%

CCC(=O)Nc1cccc(NC(=O)c2cc3ccccc3o2)c1
inactive: growth inhibition [1] -10.9% | growth inhibition [2] -9.17% | viability increase [3] -1.82% | viability [4] 93.8% | viability [5] 90.2% | inhibition [6] 1.2% | RAM network inhibition [7] 5.21%

CC(C)N1CC(O)=C(c2ccccc2)C1=N
inactive: growth inhibition [1] 2.25% | growth inhibition [2] -15.7% | viability increase [3] -0.1% | viability [4] 96.5% | viability [5] 97.2% | inhibition [6] 0.86% | RAM network inhibition [7] 4.5%

Cc1ccc(-n2ncc3c(=O)[nH]c(SCC(=O)N4CCCCC4)nc32)cc1
inactive: growth inhibition [1] -4.04% | growth inhibition [2] 2.2% | viability increase [3] -4.87% | viability [4] 94.6% | viability [5] 92.1% | inhibition [6] 1.27% | RAM network inhibition [7] 0.05%

CCc1ccccc1S(=O)(=O)Cc1ccc(C(=O)NCc2ccc3c(c2)OCO3)o1
inactive: growth inhibition [1] -12% | growth inhibition [2] -13.8% | viability increase [3] -2.5% | viability [4] 95.7% | viability [5] 91.1% | inhibition [6] 1.87% | RAM network inhibition [7] 7.83%

Cc1ccc(C)c(S(=O)(=O)Nc2ccc(O)cc2)c1
inactive: growth inhibition [1] -9.59% | growth inhibition [2] 11.7% | viability increase [3] -2.63% | viability [4] 101% | viability [5] 97% | inhibition [6] 1.44% | RAM network inhibition [7] 2.77%

CC1(C)Cc2ccccc2-c2nc(NCCCO)n(-c3ccccc3)c(=O)c21
inactive: growth inhibition [1] -18.3% | growth inhibition [2] -18.9% | viability increase [3] -0.84% | viability [4] 97.7% | viability [5] 91.3% | inhibition [6] 1.07% | RAM network inhibition [7] 5.29%

CCOC(=O)c1cnc2ccc(Br)cc2c1NCC(C)O (centres undefined)
inactive: growth inhibition [1] -11.9% | growth inhibition [2] -9.36% | viability increase [3] -4.28% | viability [4] 91.4% | viability [5] 89.2% | inhibition [6] 1.19% | RAM network inhibition [7] 2.79%

COc1ccccc1N1C(=O)N(C(C)=O)C2C1Nc1ccccc1N2C (centres undefined)
inactive: growth inhibition [1] -2.22% | growth inhibition [2] -10% | viability increase [3] -5.51% | viability [4] 78.2% | viability [5] 86.5% | inhibition [6] 1.71% | RAM network inhibition [7] 4.65%

COc1ccc(C(=O)/C(C)=N/O)cc1OC
inactive: growth inhibition [1] -15.6% | growth inhibition [2] -1.75% | viability increase [3] -0.59% | viability [4] 90.5% | viability [5] 88.6% | inhibition [6] 1.42% | RAM network inhibition [7] 2.98%

COc1ccc(-c2nc(CS(=O)(=O)CC(=O)Nc3ccc(Cl)cc3)c(C)o2)cc1
inactive: growth inhibition [1] -8.75% | growth inhibition [2] -7.49% | viability increase [3] -2.64% | viability [4] 48.5% | viability [5] 49.6% | inhibition [6] 2.77% | RAM network inhibition [7] 3.02%

O=C(CCCCCN1C(=O)C2C3C=CC(C3)C2C1=O)Nc1nccs1 (centres undefined)
inactive: growth inhibition [1] -3.44% | growth inhibition [2] -2.41% | viability increase [3] -1.31% | viability [4] 100% | viability [5] 91.5% | inhibition [6] 0.215% | RAM network inhibition [7] 4.28%

Cc1cc(C)cc(N(CC(=O)N2CCN(Cc3ccccc3)CC2)S(=O)(=O)c2c(C)noc2C)c1
inactive: growth inhibition [1] -13.5% | growth inhibition [2] -29.5% | viability increase [3] -4.22% | viability [4] 101% | viability [5] 96.9% | inhibition [6] 1.84% | RAM network inhibition [7] 3.45%

Oc1[nH]c2ccccc2c1C=Nc1ccc2c(c1)OCO2
inactive: growth inhibition [1] -18.5% | growth inhibition [2] -9.39% | viability increase [3] -5.2% | viability [4] 75% | viability [5] 71.4% | inhibition [6] 1.74% | RAM network inhibition [7] 1.86%

COc1ccc(S(=O)(=O)N2CCN(c3cccc(C)c3C)CC2)cc1
inactive: growth inhibition [1] -16.7% | growth inhibition [2] -13.3% | viability increase [3] 1.83% | viability [4] 97.9% | viability [5] 90.5% | inhibition [6] 1.02% | RAM network inhibition [7] 2.58%

CN1CCN(c2ccccc2NC(=O)C(Cc2ccccc2)n2cccc2)CC1 (centres undefined)
inactive: growth inhibition [1] -7.49% | growth inhibition [2] -4.39% | viability increase [3] -7.39% | viability [4] 55.6% | viability [5] 59.3% | inhibition [6] 2.68% | RAM network inhibition [7] 4.23%

CC(NC(=O)CSc1ncnc2nc[nH]c12)c1ccccc1 (centres undefined)
inactive: growth inhibition [1] -15.5% | growth inhibition [2] -5.1% | viability increase [3] -0.99% | viability [4] 99.8% | viability [5] 96% | inhibition [6] 0.755% | RAM network inhibition [7] 0.48%

COc1ccc(-c2nc(CSCC(=O)N3CCN(C(=O)c4ccco4)CC3)c(C)o2)cc1OC
inactive: growth inhibition [1] -1.3% | growth inhibition [2] 0.055% | viability increase [3] -1.9% | viability [4] 106% | viability [5] 103% | inhibition [6] -0.54% | RAM network inhibition [7] 5.11%

CN1CCN(Cc2ccc(-c3ccc(Cl)cc3)o2)CC1
inactive: growth inhibition [1] -15.8% | growth inhibition [2] -22.6% | viability increase [3] -2.14% | viability [4] 86.1% | viability [5] 102% | inhibition [6] 1.56% | RAM network inhibition [7] 2.49%

O=C(OC1CCCCC1)c1ccc(NC(=O)c2ccco2)cc1
inactive: growth inhibition [1] -1.26% | growth inhibition [2] -7.55% | viability increase [3] -2.73% | viability [4] 70.1% | viability [5] 77.5% | inhibition [6] 0.87% | RAM network inhibition [7] 2.81%

N#CCCN(CCC#N)C(=O)c1ccc(Cl)cc1
inactive: growth inhibition [1] -2.15% | growth inhibition [2] -11.1% | viability increase [3] -1.59% | viability [4] 92.7% | viability [5] 93.2% | inhibition [6] 1.3% | RAM network inhibition [7] 3.78%

COc1cc(Nc2cc(C)nc3nc(C)nn23)cc(OC)c1OC
inactive: growth inhibition [1] 2.3% | growth inhibition [2] 6.15% | viability increase [3] -1.11% | viability [4] 95.7% | viability [5] 104% | inhibition [6] 0.525% | RAM network inhibition [7] 4.23%

CNc1nc(-c2ccc(Cl)cc2)cs1
inactive: growth inhibition [1] -5.83% | growth inhibition [2] -22.5% | viability increase [3] 0.42% | viability [4] 92.1% | viability [5] 87.8% | inhibition [6] 0.94% | RAM network inhibition [7] 0.43%

CCSCCOC(=O)C1=C(C)NC(=O)NC1c1ccc2c(c1)OCO2 (centres undefined)
inactive: growth inhibition [1] 3.31% | growth inhibition [2] 3.72% | viability increase [3] -1.35% | viability [4] 94.3% | viability [5] 94.5% | inhibition [6] 2.05% | RAM network inhibition [7] 0.41%

C=CCn1c(CCCNC(=O)CCC)nc2ccccc21
inactive: growth inhibition [1] 2% | growth inhibition [2] 0.97% | viability increase [3] -0.01% | viability [4] 99.4% | viability [5] 103% | inhibition [6] -0.095% | RAM network inhibition [7] 4.24%

CCCNC(=O)CS(=O)Cc1nc(-c2ccc(OC)cc2)oc1C (centres undefined)
inactive: growth inhibition [1] -5.5% | growth inhibition [2] 19.6% | viability increase [3] -2.12% | viability [4] 97.2% | viability [5] 93.9% | inhibition [6] 1.62% | RAM network inhibition [7] 3.43%

Cc1ccccc1NC(=O)CSC(N)=O
inactive: growth inhibition [1] -1.39% | growth inhibition [2] 14.1% | viability increase [3] -4.63% | viability [4] 89.4% | viability [5] 91% | inhibition [6] 0.48% | RAM network inhibition [7] 8.45%

O=C(C1=C(O)C(=O)N(c2ncccn2)C1c1cccs1)c1ccco1 (centres undefined)
inactive: growth inhibition [1] 0.75% | growth inhibition [2] 7.12% | viability increase [3] -4.29% | viability [4] 86.5% | viability [5] 85.3% | inhibition [6] 1.54% | RAM network inhibition [7] 1.69%

OC1CC(c2ccco2)NC2(CCCCC2)C1 (centres undefined)
inactive: growth inhibition [1] -4.09% | growth inhibition [2] 1.06% | viability increase [3] -1.66% | viability [4] 97.2% | viability [5] 94.6% | inhibition [6] 0.39% | RAM network inhibition [7] 2.73%

CCOc1ccc(N2CC(=O)SC2=S)cc1
inactive: growth inhibition [1] -6.07% | growth inhibition [2] -0.73% | viability increase [3] 1.09% | viability [4] 96.3% | viability [5] 95.9% | inhibition [6] 0.425% | RAM network inhibition [7] 7.05%

CC(C)CN(CC(C)C)c1nnc(N)s1
inactive: growth inhibition [1] 3.15% | growth inhibition [2] 2.1% | viability increase [3] 1.25% | viability [4] 103% | viability [5] 99.5% | inhibition [6] 0.56% | RAM network inhibition [7] 1.13%

Nc1nc(Nc2ccccc2Br)nc(C(F)(F)F)n1
inactive: growth inhibition [1] -3.56% | growth inhibition [2] 4.02% | viability increase [3] 0.23% | viability [4] 104% | viability [5] 93.4% | inhibition [6] 1.84% | RAM network inhibition [7] 0.72%

N#CC1=C2SCN(Cc3ccccc3)CN2C(=O)CC1c1ccccc1F (centres undefined)
inactive: growth inhibition [1] -3.35% | growth inhibition [2] 15.7% | viability increase [3] -4.34% | viability [4] 90.4% | viability [5] 88.4% | inhibition [6] 1.01% | RAM network inhibition [7] 2.49%

O=C(Cn1cnc2c(cnn2-c2ccccc2)c1=O)N1CCOCC1
inactive: growth inhibition [1] -4% | growth inhibition [2] -3.03% | viability increase [3] -0.44% | viability [4] 101% | viability [5] 102% | inhibition [6] 0.17% | RAM network inhibition [7] 1.17%

S=c1[nH]nc(-c2ccncc2)n1Cc1ccccc1
inactive: growth inhibition [1] -4.1% | growth inhibition [2] -9.11% | viability increase [3] -1.9% | viability [4] 100% | viability [5] 93.7% | inhibition [6] 0.265% | RAM network inhibition [7] 1.95%
